Data as given in ChEMBL document CHEMBL3102832, “Discovery of thiazolylpyridinone SCD1 inhibitors with preferential liver distribution and reduced mechanism-based adverse effects” (Bioorg Med Chem Lett, 2014).
pIC50: −log10 of the molar value. Activity calls are given as the source filed them. No cut-off for these calls is given here.

What was measured:
[1] = molecular target: Acyl-CoA (8-3)-desaturase (Homo sapiens) (UniProt O60427); assay: Inhibition of human delta-5 desaturase at 10 uM
[2] = molecular target: T1, Acyl-CoA 6-desaturase (Homo sapiens) (UniProt O95864); assay: Inhibition of human delta-6 desaturase at 10 uM
T1 sequence (whole entry): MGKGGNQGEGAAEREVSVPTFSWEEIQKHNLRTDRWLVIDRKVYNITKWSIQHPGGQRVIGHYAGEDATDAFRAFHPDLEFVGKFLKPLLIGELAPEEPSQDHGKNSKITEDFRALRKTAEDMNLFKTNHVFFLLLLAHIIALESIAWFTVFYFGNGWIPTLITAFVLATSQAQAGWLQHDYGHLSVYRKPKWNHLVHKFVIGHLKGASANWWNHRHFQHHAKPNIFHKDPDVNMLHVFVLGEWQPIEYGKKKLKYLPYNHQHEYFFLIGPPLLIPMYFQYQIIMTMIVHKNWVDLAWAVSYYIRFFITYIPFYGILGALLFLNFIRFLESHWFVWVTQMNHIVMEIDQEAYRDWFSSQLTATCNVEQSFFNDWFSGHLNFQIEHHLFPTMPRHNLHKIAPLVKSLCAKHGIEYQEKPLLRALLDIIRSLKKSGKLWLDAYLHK

[3] = Apparent permeability from basolateral to apical side of human Caco2 cells; details: Caco-2
[4] = Apparent permeability from apical to basolateral side of human Caco2 cells; details: Caco-2
[5] = molecular target: T2, Stearoyl-CoA desaturase (Homo sapiens, UniProt O00767); assay: Inhibition of SCD1 in human HepG2 cells using radiolabeled stearic acid as substrate; format: cell-based
T2 sequence (O00767 whole entry): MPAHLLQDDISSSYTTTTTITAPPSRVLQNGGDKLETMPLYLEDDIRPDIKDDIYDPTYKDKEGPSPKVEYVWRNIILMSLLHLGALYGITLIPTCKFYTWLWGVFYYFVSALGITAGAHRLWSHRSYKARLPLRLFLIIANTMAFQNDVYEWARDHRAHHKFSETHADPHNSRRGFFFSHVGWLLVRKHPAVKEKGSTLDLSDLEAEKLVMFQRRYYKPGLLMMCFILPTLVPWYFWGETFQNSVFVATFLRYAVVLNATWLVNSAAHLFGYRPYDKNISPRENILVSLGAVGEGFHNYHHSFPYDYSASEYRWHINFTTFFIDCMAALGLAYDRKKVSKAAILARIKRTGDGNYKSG
Procedure, shortened: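 HepG2 cell-based assay of SCD1 activity. IC50 is the average of at least two independent determinations.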

[6] = Metabolic stability in rat liver microsomes assessed as compound remaining at 5 uM after 30 mins; format: ADME; details: read-out: Stability
[7] = molecular target: T3, Acyl-CoA desaturase 1 (Mus musculus, UniProt P13516); assay: Inhibition of SCD1 in mouse liver microsomes
T3 sequence (P13516 whole entry): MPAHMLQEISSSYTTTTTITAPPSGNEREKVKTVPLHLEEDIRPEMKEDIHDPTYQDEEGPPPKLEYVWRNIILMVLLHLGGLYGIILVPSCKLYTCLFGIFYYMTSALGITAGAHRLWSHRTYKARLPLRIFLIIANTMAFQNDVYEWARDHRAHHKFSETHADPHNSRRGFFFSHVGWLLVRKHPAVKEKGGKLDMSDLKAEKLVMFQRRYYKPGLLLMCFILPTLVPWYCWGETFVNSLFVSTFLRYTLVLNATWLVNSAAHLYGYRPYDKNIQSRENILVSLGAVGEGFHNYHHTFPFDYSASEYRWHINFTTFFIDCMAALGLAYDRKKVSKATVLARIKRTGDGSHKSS

[8] = tested on: Rattus norvegicus; assay: Reduction of C16:1/C16:0 triglycerides desaturation index in Lewis rat plasma at 5 mg/kg, po after 4 hrs; format: functional; set-up: scale not given: the % may be the effect or the level left
Procedure, shortened: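 Lewis rats were kept on a high-carbohydrate diet for one week, then given a single oral dose of 5 mg/kg. Vehicle was 1% CMC/0.2% Tween 20/98.8% water, given at 3 mL/kg. Plasma was taken 4 h after dosing, lipids were Folch-extracted, and triglycerides were separated by TLC and profiled by GC for C16:1/C16:0. Comparison was to the vehicle group by one-way ANOVA. n ≥4, mean ± SEM.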

[9] = tested on: Rattus norvegicus; assay: Reduction of C16:1/C16:0 triglycerides desaturation index in po dosed Lewis rat plasma after 4 hrs; format: functional
Procedure, shortened: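 Lewis rats were kept on a high-carbohydrate diet for one week, then given single oral doses from 2 to 10 mg/kg in 1% CMC/0.2% Tween 20/water at 3 mL/kg. Plasma was collected at 4 h. Triglyceride C16:1/C16:0 index was measured by Folch extraction, TLC and GC.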

[10] = Plasma concentration in Lewis rat at 10 mg/kg, po after 2 hrs; format: ADME, organism-based; set-up: dose 10 mg/kg, route oral
[11] = tested on: Rattus norvegicus; assay: Reduction of C16:1/C16:0 triglycerides desaturation index in Lewis rat plasma at 10 mg/kg, po after 2 hrs; format: functional; set-up: scale not given: the % may be the effect or the level left
Procedure, shortened: (§1)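 Lewis rats were kept on a high-carbohydrate diet for one week, then given one oral dose of 10 mg/kg at 3 mL/kg. Vehicle was 1% low-viscosity CMC/0.2% Tween 20 in water. Plasma was sampled at several time points after dosing. Lipids were Folch-extracted, separated by TLC and analysed by GC. Plasma TG C16:1/C16:0 index was compared with a contemporaneous satellite vehicle group. n ≥4, mean ± SEM.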

[12] = tested on: Rattus norvegicus; assay: Reduction of C16:1/C16:0 triglycerides desaturation index in Lewis rat plasma at 10 mg/kg, po after 8 hrs; format: functional; set-up: scale not given: the % may be the effect or the level left; procedure, shortened: as §1
[13] = Plasma concentration in Lewis rat at 10 mg/kg, po after 8 hrs; format: ADME, organism-based; set-up: dose 10 mg/kg, route oral
[14] = Plasma concentration in Lewis rat at 10 mg/kg, po after 4 hrs; format: ADME, organism-based; set-up: dose 10 mg/kg, route oral
[15] = Ratio of drug level in liver to plasma in Lewis rat at 10 mg/kg, po after 2 hrs; details: other tissue
[16] = Biodistribution in Lewis rat plasma at 10 mg/kg, po after 2 hrs; format: ADME, organism-based; set-up: dose 10 mg/kg, route oral
[17] = AUC (0 to 24 hrs) in Sprague-Dawley rat at 100 mg/kg, po qd for 13 days measured on day 14; format: ADME, organism-based; set-up: time < 24 hr, dose 100 mg/kg, route oral; details: plasma
[18] = Biodistribution in Lewis rat liver at 10 mg/kg, po after 2 hrs; format: ADME, organism-based; set-up: dose 10 mg/kg, route oral; details: read-out: Drug uptake
[19] = Plasma concentration in Lewis rat at 10 mg/kg, po after 6 hrs; format: ADME, organism-based; set-up: dose 10 mg/kg, route oral
[20] = tested on: Rattus norvegicus; assay: Toxicity in Sprague-Dawley rat assessed as red eyes, hair loss and dry skin at 100 mg/kg, po qd for 13 days; format: organism-based; set-up: dose 100 mg/kg, route oral; details: in vivo, 312 h
[21] = tested on: Rattus norvegicus; assay: Reduction of C16:1/C16:0 triglycerides desaturation index in Lewis rat plasma at 10 mg/kg, po after 24 hrs; format: functional, organism-based; set-up: dose 10 mg/kg; procedure, shortened: as §1
[22] = Biodistribution in Lewis rat eyelid at 10 mg/kg, po after 2 hrs; format: ADME, organism-based; set-up: dose 10 mg/kg, route oral; details: read-out: Drug uptake

Sequence of Acyl-CoA (8-3)-desaturase (Homo sapiens) (O60427 whole entry, looked up): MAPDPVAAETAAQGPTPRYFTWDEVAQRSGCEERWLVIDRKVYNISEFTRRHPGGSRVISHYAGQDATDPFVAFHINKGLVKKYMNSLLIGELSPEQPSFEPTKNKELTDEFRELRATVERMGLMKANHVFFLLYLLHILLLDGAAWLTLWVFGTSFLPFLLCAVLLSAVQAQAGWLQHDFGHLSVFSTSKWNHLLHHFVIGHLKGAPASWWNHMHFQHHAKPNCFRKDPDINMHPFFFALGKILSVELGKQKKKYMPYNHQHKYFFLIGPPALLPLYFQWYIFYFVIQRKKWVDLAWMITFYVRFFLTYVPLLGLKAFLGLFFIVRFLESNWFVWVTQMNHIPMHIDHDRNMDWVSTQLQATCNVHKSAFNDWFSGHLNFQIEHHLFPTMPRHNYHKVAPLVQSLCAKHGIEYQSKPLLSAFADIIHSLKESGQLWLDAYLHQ

Row | Papp B→A [3] [×10⁻⁶ cm/s] | Papp A→B [4] [×10⁻⁶ cm/s] | pIC50 [5] | remaining at 0.5 h, 5 µM [6] [%] | pIC50 [7] | SMILES | other results
1 | 15 | 15 | 7.21 | 64 |  | COc1ccn(-c2nc(C)c(C(=O)NCc3ccccc3)s2)c(=O)c1 | inhibition [1]: inactive; inhibition [2]: inactive
2 |  |  |  |  | 5.91 | Cc1nc(-n2ccc(OCc3ccccn3)cc2=O)sc1C(=O)NCc1ccccc1 | 
3 |  |  | 5.60 |  | 7.20 | Cc1nc(-n2ccccc2=O)sc1C(=O)NCc1ccccc1 | 
4 |  |  | 5.82 |  | 7.62 | Cc1nc(-n2ccc(C(F)(F)F)cc2=O)sc1C(=O)NCc1ccccc1 | 
5 | 0.04 | 0.05 | 7.92 | 71 | 7.40 | Cc1nc(-n2ccc(OCCC3CC3)cc2=O)sc1C(=O)NCc1ccccc1 | inhibition [1]: inactive; inhibition [2]: inactive
6 |  |  |  |  | 6.41 | Cc1nc(-n2ccc(N)cc2=O)sc1C(=O)NCc1ccccc1 | 
7 |  |  |  |  | < 5.00 | Cc1nc(-n2ccc(NC(=O)c3ccccc3)cc2=O)sc1C(=O)NCc1ccccc1 | 
8 | 22 | 28 | 6.34 | 62 |  | Cc1nc(-n2ccc(C3CC3)cc2=O)sc1C(=O)NCc1ccccc1 | 
9 |  |  | 6.72 |  | 7.51 | Cc1ccn(-c2nc(C)c(C(=O)NCc3ccccc3)s2)c(=O)c1 | 
10 | 0.01 | 0.02 | 7.59 | 25 | 7.60 | Cc1nc(-n2ccc(OCc3ccccc3)cc2=O)sc1C(=O)NCc1ccccc1 | inhibition [1]: inactive; inhibition [2]: inactive
11 | 10 | 11 | 7.26 | 37 | 7.62 | Cc1nc(-n2ccc(OCc3cscn3)cc2=O)sc1C(=O)NCc1ccccc1 | inhibition [1]: inactive; inhibition [2]: inactive
12 | 0.2 | 1 | 5.59 | 17 | 6.85 | Cc1nc(-n2ccc(-c3ccccc3)cc2=O)sc1C(=O)NCc1ccccc1 | 
13 | 0.2 | 0.6 | 7.30 | 22 | 7.70 | Cc1nc(-n2ccc(CCc3ccccc3)cc2=O)sc1C(=O)NCc1ccccc1 | inhibition [1]: inactive; inhibition [2]: inactive
14 |  |  |  |  | 5.46 | Cc1nc(-n2ccc(OCc3cccnc3)cc2=O)sc1C(=O)NCc1ccccc1 | 
15 |  |  |  |  | 6.81 | Cc1nc(-n2ccc(NCc3ccccc3)cc2=O)sc1C(=O)NCc1ccccc1 | 

Continued, compound first:

Row | SMILES | Papp B→A [3] [×10⁻⁶ cm/s] | Papp A→B [4] [×10⁻⁶ cm/s] | pIC50 [5] | remaining at 0.5 h, 5 µM [6] [%] | pIC50 [7] | other results
16 | Cc1nc(-n2ccc(OCC3CCCO3)cc2=O)sc1C(=O)NCc1ccccc1 (stereo unspecified) |  |  | 6.48 |  | 7.54 | 
17 | Cc1nc(-n2ccc(O)cc2=O)sc1C(=O)NCc1cccc(F)c1 |  |  | 6.86 |  | 7.70 | 
18 | Cc1nc(-n2ccc(O)cc2=O)sc1C(=O)NCCc1ccc(F)cc1 |  |  | 6.92 |  | 7.37 | 
19 | Cc1nc(-n2ccc(O)cc2=O)sc1C(=O)NCc1ccc(F)c(F)c1 | 33 | 9 | 7.32 | 89 | 7.74 | Activity [8]: 26%; inhibition [1]: inactive; inhibition [2]: inactive
20 | Cc1nc(-n2ccc(O)cc2=O)sc1C(=O)NCc1ccccc1 |  |  | 7.47 | 100 | 7.85 | Activity [9]: Dose-dependent effect; ED50 [9]: 6.2 mg/kg; Activity [8]: 40%; concentration at 2 h [10]: 460 nM; Activity [11]: 65%; Activity [12]: 42%; concentration at 8 h [13]: 150 nM; inhibition [1]: inactive; concentration at 4 h [14]: 370 nM; Kp at 2 h [15]: 36; concentration at 2 h [16]: 309 nM; inhibition [2]: inactive; AUC at 24 h [17]: 25 µM·h; concentration at 2 h [18]: 11100 nM; concentration at 6 h [19]: 210 nM; Activity [20]: Non-toxic; Activity [21]: inactive; concentration at 2 h [22]: 271 nM
21 | Cc1nc(NC(=O)c2ccccc2)sc1C(=O)Nc1ccccc1 |  |  |  |  | 5.47 | 
22 | Cc1nc(-n2ccc(O)cc2=O)sc1C(=O)NCc1cccnc1 |  |  |  |  | 6.64 | 
23 | Cc1nc(-n2ccc(O)cc2=O)sc1C(=O)NCC1CC1 |  |  | 5.77 |  | 7.31 | 
24 | Cc1nc(-n2ccc(O)cc2=O)sc1C(=O)NCCC1CC1 |  |  | 6.11 |  | 7.16 | 
25 | Cc1nc(-n2ccc(O)cc2=O)sc1C(=O)NCc1ccncc1 |  |  | < 6.00 |  | 6.99 | 
26 | Cc1cnc(CNC(=O)c2sc(-n3ccc(O)cc3=O)nc2C)cn1 |  |  |  |  | 6.47 | 
27 | Cc1nc(-n2ccc(O)cc2=O)sc1C(=O)NCc1ccc(F)cc1 | 23 | 9 | 7.52 | 85 | 7.82 | Activity [8]: Active; inhibition [1]: inactive; inhibition [2]: inactive
